According to article PMC4495401 (Genes & Development, 2015):
Where a chain is given by its changes, count along the chain named. “Also recorded” adds a separate entry of the source.

Tests used:
[1] = test system: SIRT5; settings: fluorogenic Fluor-de-Lys (FdL) peptide substrate; ref Gertz et al. 2012; cited from earlier work
[2] = target: T1, SIRT1 E230K mutant (Homo sapiens, UniProt Q96EB6, C253S/C268S/C501S/C502S/DEL513-640/E230K); experiment: Enzyme-coupled deacetylation assay, SIRT1 E230K; format: biochemical; settings: p53-AMC 100 μM, 0.2 mM resveratrol, PBS pH 7.4, 37°C
T1 sequence (Q96EB6 with tags, fused parts or gaps E230K/C253S/C268S/C501S/C502S/DEL513-640 limits assumed): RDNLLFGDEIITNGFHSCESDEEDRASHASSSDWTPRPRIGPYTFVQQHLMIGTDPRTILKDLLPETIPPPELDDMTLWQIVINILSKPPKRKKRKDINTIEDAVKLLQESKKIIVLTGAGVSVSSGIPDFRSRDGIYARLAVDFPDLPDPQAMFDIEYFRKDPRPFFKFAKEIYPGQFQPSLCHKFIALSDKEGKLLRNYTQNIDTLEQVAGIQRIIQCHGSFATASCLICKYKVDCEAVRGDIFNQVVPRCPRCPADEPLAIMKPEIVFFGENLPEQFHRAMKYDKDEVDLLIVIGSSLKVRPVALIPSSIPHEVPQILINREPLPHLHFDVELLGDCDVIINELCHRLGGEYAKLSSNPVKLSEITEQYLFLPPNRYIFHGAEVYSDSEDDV
Outline: (§1)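 Mutants are made in the SIRT1-143CS background. Continuous coupled assay in PBS pH 7.4: 2 mM NAD, 100 μM p53-AMC, ±0.2 mM resveratrol, 0.2 mM NADH, 3.3 mM α-ketoglutarate, 1 μM PncA, 3 U glutamate dehydrogenase, 1 mM DTT, 2% DMSO. Pre-equilibrated 5–10 min at 37°C without NAD, then started with NAD. A340 followed 15 min, minus no-NAD background. Rate taken from the linear portion, three repeats.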

[3] = target: T2, SIRT1-143CS (C253S, C268S, C501S, C502S) (Homo sapiens, UniProt Q96EB6, C253S/C268S/C501S/C502S/DEL513-640); experiment: ITC peptide binding, SIRT1-143CS; settings: 25°C, 0.5 mM resveratrol
T2 sequence (Q96EB6 with tags, fused parts or gaps C253S/C268S/C501S/C502S/DEL513-640 limits assumed): T1 sequence (Q96EB6 with tags, fused parts or gaps E230K/C253S/C268S/C501S/C502S/DEL513-640 limits assumed) with K88E
Outline: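 p53-AMC peptide ([acR]HK[Kac]-AMC) at 1.5 mM was titrated into 0.1 mM SIRT1 protein at 25°C with 600 rpm stirring. The run used 20 injections, a 0.5 μL first drop that was not used, 2 μL drops thereafter and 2 min intervals. Titrant and protein were both in 20 mM HEPES pH 7.5, 150 mM NaCl, 10% glycerol, with or without 0.5 mM resveratrol. Buffer-only titrant heat was subtracted, and KD came from a one-site fit.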

[4] = target: T3, SIRT1 E230A mutant (Homo sapiens, UniProt Q96EB6, C253S/C268S/C501S/C502S/DEL513-640/E230A); experiment: Enzyme-coupled deacetylation assay, SIRT1 E230A; format: biochemical; settings: p53-AMC 100 μM, 0.2 mM resveratrol, PBS pH 7.4, 37°C
T3 sequence (Q96EB6 with tags, fused parts or gaps E230A/C253S/C268S/C501S/C502S/DEL513-640 limits assumed): T1 sequence (Q96EB6 with tags, fused parts or gaps E230K/C253S/C268S/C501S/C502S/DEL513-640 limits assumed) with K88A
Outline: as §1

[5] = target: T4, SIRT1 R446A mutant (Homo sapiens, UniProt Q96EB6, C253S/C268S/C501S/C502S/DEL513-640/R446A); experiment: Enzyme-coupled deacetylation assay, SIRT1 R446A; format: biochemical; settings: p53-AMC 100 μM, 0.2 mM resveratrol, PBS pH 7.4, 37°C
T4 sequence (Q96EB6 with tags, fused parts or gaps C253S/C268S/R446A/C501S/C502S/DEL513-640 limits assumed): T1 sequence (Q96EB6 with tags, fused parts or gaps E230K/C253S/C268S/C501S/C502S/DEL513-640 limits assumed) with K88E, R304A
Outline: as §1

[6] = test system: fluorophore-attached p53 peptides; settings: ref Borra et al. 2005; Pacholec et al. 2010; cited from earlier work
[7] = target: T5, SIRT1 Q222A/N226A mutant (Homo sapiens, UniProt Q96EB6, C253S/C268S/C501S/C502S/DEL513-640/N226A/Q222A); experiment: Enzyme-coupled deacetylation assay, SIRT1 Q222A/N226A; format: biochemical; settings: p53-AMC 100 μM, 0.2 mM resveratrol, PBS pH 7.4, 37°C
T5 sequence (Q96EB6 with tags, fused parts or gaps Q222A/N226A/C253S/C268S/C501S/C502S/DEL513-640 limits assumed): T1 sequence (Q96EB6 with tags, fused parts or gaps E230K/C253S/C268S/C501S/C502S/DEL513-640 limits assumed) with Q80A, N84A, K88E
Outline: as §1

[8] = test system: SIRT1-143; experiment: Enzyme-coupled deacetylation assay, SIRT1-143; format: biochemical, human; settings: p53-AMC substrate, 0.5 mM resveratrol (Fig. 1B)
Outline: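 Purified tag-free SIRT1 fragments (his-sumo tag removed after Ni-IDA, then size exclusion) in the continuous nicotinamidase/glutamate dehydrogenase-coupled assay. NADH oxidation was read at 340 nm using an extinction coefficient of 6.22 mM−1 cm−1. Reactions at 37°C in PBS pH 7.4, started with NAD, with and without resveratrol. Background from no-NAD controls was subtracted.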

[9] = test system: SIRT3; settings: fluorogenic Fluor-de-Lys (FdL) peptide substrate; ref Gertz et al. 2012; cited from earlier work
[10] = target: T6, SIRT1-143CS (Homo sapiens, UniProt Q96EB6, C253S/C268S/C501S/C502S/DEL513-640); format: biochemical; settings: 0.2 mM resveratrol, PBS pH 7.4, 37°C
T6 sequence (Q96EB6 with tags, fused parts or gaps C253S/C268S/C501S/C502S/DEL513-640 limits assumed): T1 sequence (Q96EB6 with tags, fused parts or gaps E230K/C253S/C268S/C501S/C502S/DEL513-640 limits assumed) with K88E

[11] = target: SIRT1 NTD (isolated protein domain); experiment: ITC, resveratrol to isolated SIRT1 NTD; format: binding, human; settings: 25°C
[12] = target: p53-AMC peptide; experiment: ITC, resveratrol to p53-AMC peptide; format: binding; settings: 25°C

- effect of resveratrol on Km for PGC-1α and FOXO3a peptides ([10]; native peptides without fluorophore): less pronounced
- binding affinity between resveratrol and the SIRT1 NTD [11]: too weak to be reliably quantitated
- binding affinity between resveratrol and the p53-AMC peptide [12]: too weak to be reliably quantitated
Compound: Oc1ccc(/C=C/c2cc(O)cc(O)c2)cc1 [resveratrol]
- effect on SIRT5 activity [1]: stimulate the activity of SIRT5
- stimulatory effect of resveratrol [2]: significantly reduced the stimulatory effect of resveratrol
- effect of resveratrol on binding between SIRT1 and the p53-AMC peptide [3]: increased the binding between SIRT1 and the p53-AMC peptide
- stimulatory effect of resveratrol [4]: significantly reduced the stimulatory effect of resveratrol
- level of resveratrol stimulation [5]: level of resveratrol stimulation similar to that of the E230K mutant
- interaction with fluorophore-attached p53 peptides [6]: weakly
- response to the addition of resveratrol [7]: conspicuous level of reduction in response to the addition of resveratrol
- stimulation of deacetylase activity by resveratrol [8]: stimulated by resveratrol in a manner similar to that of the full-length protein
- effect on SIRT3 activity [9]: inhibit SIRT3
- effect of resveratrol on Km for the p53-AMC peptide [10]: significantly lowered the Km value for the p53-AMC peptide; also recorded: lowered the Km value of the fluorogenic peptide
